Test results published in ChEMBL document CHEMBL1121813, “Dihydrochalcone sweeteners. A study of the atypical temporal phenomena” (1981).

How the values were obtained:
Assay type in all cases: functional
[1] = species: Homo sapiens; test: Sour character at a concentration of 210 ppm (mean value)
[2] = species: Homo sapiens; test: Intensity calculated on a molar basis relative to a 0.25 M sucrose solution at a concentration of 210 ppm (mean value)
Summary of the method: (§1)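 Trained human judges tasted aqueous solutions of the test compound; compounds were first required to be ≥95 weight percent pure and free of mutagenicity (five Salmonella typhimurium strains, ± microsomal activation) and of single oral dose mouse toxicity. Molar intensity I_m = perceived intensity × (0.25 M sucrose / compound molar concentration). The mean is reported with 2S_m limits; outliers were rejected at 95% confidence by t-value.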

[3] = species: Homo sapiens; test: Number of taste judgments per compound
[4] = species: Homo sapiens; test: Salty character at a concentration of 210 ppm (mean value)
[5] = species: Homo sapiens; test: Intensity calculated on a weight basis relative to an 85500 ppm sucrose solution at a concentration of 210 ppm (mean value)
Summary of the method: (§2)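 Trained human panel tasted aqueous solutions of purity-checked (≥95 weight percent) compounds cleared for mutagenicity and mouse oral toxicity. Weight-basis intensity I_w = perceived intensity × (85500 ppm sucrose / compound concentration in ppm). The mean is reported with 2S_m limits; data deviating excessively at 95% confidence were rejected by the t-value method.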

[6] = species: Homo sapiens; test: Experimentally determined perceived intensity of compound at a concentration of 210 ppm (mean value)
Summary of the method: (§3)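 Trained human sensory panel of judges tasted aqueous solutions of the compound. Samples had to be ≥95 weight % pure (HPLC, proton titration, Karl Fischer), non-mutagenic in five Salmonella typhimurium strains with and without microsomal activation, and non-toxic in a single-oral-dose mouse test. Perceived intensity (Ip) was read from time–intensity curves at 4- or 6-s intervals and averaged. Outliers at the 95% level were rejected by t-value. Values reported as mean (2Sm).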

[7] = species: Homo sapiens; test: Sweet character at a concentration of 210 ppm (mean value)
[8] = species: Homo sapiens; test: Percentage of judgments reporting an aftertaste at a concentration of 210 ppm and character thereof
Summary of the method: (§4)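 Trained judges tasted aqueous solutions of the compounds, which had to be ≥95 weight percent pure and to have passed mutagenicity and single oral dose toxicity screening. The value is the percentage of panel judgments reporting an aftertaste. Where given, its character is recorded as sweet, bitter or bitter-sweet.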

[9] = species: Homo sapiens; test: Other taste character at a concentration of 210 ppm (mean value)
Summary of the method: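 Trained human panel tasted aqueous solutions of each compound. Aftertaste is scored as the percentage of judgments reporting one, with its character coded sweet (s), bitter (b) or bitter-sweet (bs).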

[10] = species: Homo sapiens; test: Sweet / Bitter character at a concentration of 210 ppm (mean value); 0/100
[11] = species: Homo sapiens; test: Bitter character at a concentration of 210 ppm (mean value)
Summary of the method: (§5)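 Trained human panel tasted aqueous solutions. Each judge reported whether there was an aftertaste and its character (sweet, bitter or bitter-sweet). The value is the percentage of judgments reporting a bitter aftertaste.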

[12] = species: Homo sapiens; test: Percentage of judgments reporting an aftertaste at a concentration of 250 ppm and character thereof; summary of the method: as §4
[13] = species: Homo sapiens; test: Experimentally determined perceived intensity of compound at a concentration of 250 ppm (mean value); summary of the method: as §3
[14] = species: Homo sapiens; test: Intensity calculated on a weight basis relative to an 85500 ppm sucrose solution at a concentration of 250 ppm (mean value); summary of the method: as §2
[15] = species: Homo sapiens; test: Other taste character at a concentration of 250 ppm (mean value)
Summary of the method: (§6)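 Trained human sensory panel (Swartz method) tasted dilute aqueous solutions of the compounds, which had to be ≥95 weight percent pure and free of mutagenicity and toxicity. Taste character is reported as the mean value with 2S_m limits. Data deviating excessively at the 95% confidence level were rejected by the t-value method.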

[16] = species: Homo sapiens; test: Sweet / Bitter character at a concentration of 250 ppm (mean value); 14/86
[17] = species: Homo sapiens; test: Bitter character at a concentration of 250 ppm (mean value); summary of the method: as §5
[18] = species: Homo sapiens; test: Sour character at a concentration of 250 ppm (mean value); summary of the method: as §6
[19] = species: Homo sapiens; test: Salty character at a concentration of 250 ppm (mean value); summary of the method: as §6
[20] = species: Homo sapiens; test: Sweet character at a concentration of 250 ppm (mean value); summary of the method: as §6
[21] = species: Homo sapiens; test: Intensity calculated on a molar basis relative to a 0.25 M sucrose solution at a concentration of 250 ppm (mean value); summary of the method: as §1
[22] = species: Homo sapiens; test: Experimentally determined perceived intensity of compound at a concentration of 1000 ppm (mean value); summary of the method: as §3
[23] = species: Homo sapiens; test: Percentage of judgments reporting an aftertaste at a concentration of 1000 ppm; summary of the method: as §4
[24] = species: Homo sapiens; test: Intensity calculated on a weight basis relative to an 85500 ppm sucrose solution at a concentration of 240 ppm (mean value); summary of the method: as §2
[25] = species: Homo sapiens; test: Experimentally determined perceived intensity of compound at a concentration of 240 ppm (mean value); summary of the method: as §3
[26] = species: Homo sapiens; test: Bitter character at a concentration of 240 ppm (mean value); summary of the method: as §5
[27] = species: Homo sapiens; test: Sour character at a concentration of 240 ppm (mean value); summary of the method: as §6
[28] = species: Homo sapiens; test: Other taste character at a concentration of 240 ppm (mean value); summary of the method: as §6
[29] = species: Homo sapiens; test: Intensity calculated on a molar basis relative to a 0.25 M sucrose solution at a concentration of 240 ppm (mean value); summary of the method: as §1
[30] = species: Homo sapiens; test: Sweet character at a concentration of 240 ppm (mean value); summary of the method: as §6
[31] = species: Homo sapiens; test: Salty character at a concentration of 240 ppm (mean value); summary of the method: as §6
[32] = species: Homo sapiens; test: Percentage of judgments reporting an aftertaste at a concentration of 240 ppm and character thereof; summary of the method: as §4
[33] = species: Homo sapiens; test: Sweet / Bitter character at a concentration of 240 ppm (mean value); 0/100

`COc1ccc(CC/C(=N\O)c2c(O)cc(OCC(=O)[O-])cc2O)cc1O.[Na+]` gave a Taste character [1] of 26, an IM [2] of 130 and a Judgments [3] of 12. It also gave a Taste character [4] of 0, an IW [5] of 110 and an IP [6] of 0.2. It also gave a Taste character [7] of 0, a Judgments [8] of 0 and a Taste character [9] of 0. The Taste character [10] was 0 and the Taste character [11] was 74.
For `O=C([O-])COc1cc(O)c(C(=O)CCc2ccc(Cl)c(O)c2)c(O)c1.[Na+]`, the Judgments [12] was 0, the IP [13] was 0.28 and the IW [14] was 27. For the same compound, the Judgments [3] was 12, the Taste character [15] was 19 and the Taste character [16] was 14. For the same compound, the Taste character [17] was 70, the Taste character [18] was 0 and the Taste character [19] was 0. The Taste character [20] was 11 and the IM [21] was 31.
Work on `COc1ccc(CCC(=O)OC2C[C@](O)(C(=O)O)C[C@@H](O)[C@H]2O)cc1O` (stereo partly specified) yielded a Judgments [3] of 1, an IP [22] of 0 and a Judgments [23] of 0.
Compound `COc1ccc(CCCc2c(O)cc(OCC(=O)[O-])cc2O)cc1O.[Na+]` has a Judgments [3] of 12, an IW [24] of 4 and an IP [25] of 0.01. The Taste character [26] was 100, the Taste character [27] was 0 and the Taste character [28] was 0. For the same compound, the IM [29] was 4, the Taste character [30] was 0 and the Taste character [31] was 0. For the same compound, the Judgments [32] was 0 and the Taste character [33] was 0.
